TNAP inh noacc: inhibitors of human TNAP without phosphate acceptor; P05186; purified TNAP, CDP-star luminescence, 30 min; inhibition, % at 20 µM; hit rate 0.26% among 200,000;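 active means tissue-nonspecific alkaline phosphatase inhibition above about 50% at 20 µM in the single-dose screen, limit read from the data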;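 further: 0% = DMSO negative control and 100% = EDTA positive control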
Target sequence (P05186 whole entry, looked up): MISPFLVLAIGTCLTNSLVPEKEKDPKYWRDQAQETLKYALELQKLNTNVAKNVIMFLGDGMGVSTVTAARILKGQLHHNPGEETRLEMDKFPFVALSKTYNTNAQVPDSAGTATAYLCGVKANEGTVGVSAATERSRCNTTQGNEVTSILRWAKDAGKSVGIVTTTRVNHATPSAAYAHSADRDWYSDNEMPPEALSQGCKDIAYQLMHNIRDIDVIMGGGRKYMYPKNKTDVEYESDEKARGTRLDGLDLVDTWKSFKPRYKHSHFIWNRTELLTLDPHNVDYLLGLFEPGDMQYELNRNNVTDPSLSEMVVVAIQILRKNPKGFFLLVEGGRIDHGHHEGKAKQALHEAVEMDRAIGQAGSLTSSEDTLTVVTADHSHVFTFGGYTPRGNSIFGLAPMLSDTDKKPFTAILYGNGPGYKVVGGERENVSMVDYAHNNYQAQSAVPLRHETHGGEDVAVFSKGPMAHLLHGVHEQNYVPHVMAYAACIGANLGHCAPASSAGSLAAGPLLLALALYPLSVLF
PMI act: activators of human phosphomannose isomerase. P34949. hit rate 0.005% among 190,000. activation factor at 20 µM. AID 1214. purified human PMI, coupled resazurin fluorescence, 20 min; hits give high values; 1 = vehicle control, 0 substrate-free wells;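 active means activation factor of 2 or more at 20 µM, relative to plate controls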
PMI act hi M6P: activators of human phosphomannose isomerase at near-saturating mannose 6-phosphate | coupled PMI enzyme assay, resazurin fluorescence, 20 min; hits give high values; 1 = untreated enzyme, 0 = substrate-free blank | activation factor at 20 µM | hit rate 0.34% among 190,000;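 active means activation factor of 2 or more at 20 µM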
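Test system: human phosphomannose isomerase with PGI, G6PDH, diaphorase coupling enzymes; amount: 15 ng/mL PMI; incubation: enzyme reaction with compound 20 min at room temperature; technique: resorufin fluorescence (Ex 544/Em 590 nm) from resazurin via diaphorase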
TNAP act hiacc: TNAP (human) activation, high acceptor; P05186; activation factor at 20 µM; AID 1136; purified TNAP, CDP-star luminescence, 1 M DEA, 30 min; hits give high values; 0 = EDTA background, 1 = DMSO-only activity; 200,000 tested, under 10 active;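 active means activation factor at least 2 at 20 µM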
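Control set: EDTA negative control, DMSO positive control / Assay system: human TNAP / Quantity: TNAP 1/800 final / Evaluation: TNAP activation factor scaled between EDTA and DMSO control wells / Measured by: luminescent substrate turnover signal / Compound dosing: one dose, 20 µM / Times: 30 min enzyme reaction at room temperature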
TNAP inh hi DEA: blocks human TNAP under high phosphate acceptor concentration; inhibition, % at 20 µM; hit rate 0.03% among 200,000; P05186; purified TNAP, CDP-star luminescence, 1 M DEA;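 active means over 50% inhibition of tissue-nonspecific alkaline phosphatase at 20 µM in the single-dose screen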;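 further: plate controls were DMSO wells for no effect and EDTA-quenched wells as full inhibition for full effect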
Starred values were filed as active, the others as inactive; i = inactive; . = no result given. Shown are actives, neighbours in structure and some others; about 0.64% of the full set was active somewhere.

SMILES	TNAP inh noacc	PMI act	PMI act hi M6P	TNAP act hiacc	TNAP inh hi DEA
Cc1n[nH]c(C)c1S(=O)(=O)N1CCN(C(=O)c2ccco2)CC1	60.5*	1	1	1	-2.7
COC(=O)[C@@H](NC(=O)CCc1nnc(-c2ccsc2)o1)C(C)C	-4.5	1	1	1	2.8
Clc1ccc(-c2n[nH]c3c2CCCC3)cc1	52.9*	0.9	0.9	1	-3.5
O=C(COc1cccnc1[N+](=O)[O-])N1N=C(c2ccc(Cl)cc2)CC1c1ccco1 (stereo not drawn)	-6.1	1.2	1.1	1	-4.0
COc1ccc(OCCCC(=O)Nc2ccc(N3CCCCC3)cc2)cc1	17.7	1.1	1	1	-0.4
Cc1ccc2c(CN3CCCc4ccccc43)cc(=O)oc2c1C	-6.2	1.8	2.3*	1	-3.3
Clc1cccc(N/N=C/c2ccc(N3CCOCC3)cc2)c1	-8.8	1.4	2.3*	1	-4.5
CC(C)OCCCN1CN(S(=O)(=O)c2ccc(Cl)cc2)c2nc3ccccc3nc21	-2.8	1.4	2*	1	-2.1
CN(CCc1ccccn1)C(=O)CCC1CCCN(C(=O)c2n[nH]c3c2CCCC3)C1 (stereo not drawn)	70.0*	1	1.1	1	-4.4
CCc1ccc(OCC(=O)NC(=S)Nc2ccc(Br)c(C)n2)cc1	-6.5	1	1.1	1.1	-5.1
O=c1cc(-c2ccc(O)c(O)c2)oc2c(C3O[C@H](CO)[C@@H](O)[C@H](O)[C@H]3O)c(O)cc(O)c12 (stereo partly drawn)	52.8*	0.5	0.9	0.8	16.2
O=C(c1cc2cc(Br)cc(Br)c2oc1=O)N1CCCc2ccccc21	3.5	1	1.1	1	-4.7
CCCCOc1ccc(/C=C/C2=CC(C)(C)NC(=S)N2)cc1OCC	-4.2	1.6	2*	0.9	9.3
CCCSc1n[nH]c(NC(C)=O)n1	95.6*	1	1	1	-1.1
CN(C)c1ncc(/C=C2/C(=O)NC(=S)N(C3CCCCC3)C2=O)cn1	38.7	1.7	2*	1.1	-6.6
COc1ccccc1/C=C(/C(=O)OCC(=O)N(C)Cc1ccccc1)c1ccccc1	-0.8	1	1	1	1.6
Cc1ccc(N=C2NC(=O)C(CC(=O)O)S2)cc1 (stereo not drawn)	63.6*	1	1	1	-4.1
O=C1CC(c2ccc(F)cc2)Sc2nc(C34CC5CC(CC(C5)C3)C4)nn21 (stereo not drawn)	85.7*	0.8	0.9	1	-3.9
COc1ccc(-c2[nH]ncc2CNCc2cc(C)n(C)n2)c(F)c1	68.3*	0.9	0.9	1.1	-6.6
O=C(CSc1ncccc1C(=O)O)c1cccc(C(F)(F)F)c1	-11.9	1.7	2.2*	1	-0.6
CCOC(=O)N1CCN(CC(=O)Nc2ccc(F)c(F)c2F)CC1	-2.3	1	1	1	-2.4
COc1ccccc1Nc1nc(-c2c(C)[nH]c3ccccc23)cs1	1.8	1.2	2*	1	-2.0
Brc1ccc2nc(-c3c[nH]c4ccccc34)cn2c1	-4.5	1.2	1.1	1.1	-5.2
COc1ccc2oc(=O)c(/C(C)=N/Nc3ccccc3)cc2c1	-8.3	1.9	2.5*	1	3.7
O=C1Nc2ccccc2N(O)N1c1cc(-c2ccc(Cl)cc2)[nH]n1	62.8*	1	0.9	1	-2.2
SMILES	TNAP inh noacc	PMI act	PMI act hi M6P	TNAP act hiacc	TNAP inh hi DEA
CCC1Nc2ccccc2-c2nnc(SC)nc2O1 (stereo not drawn)	3.1	1	1.1	1.1	-8.4
Cc1ccc([N+](=O)[O-])cc1NCC(=O)NN	78.7*	1	0.9	1	-0.5
CCOC(=O)C1=NN(N=O)C2(CC(=O)N(c3cc(C)cc(C)c3)C2=O)C1 (stereo not drawn)	-6.4	1.7	2.2*	1	-2.5
CC(=O)NCc1ccc(S(=O)(=O)N/N=C/c2ccc(Br)cc2)cc1	-12.9	1	1	1	0.4
Cc1cccc(C)c1N1CCN(C(=O)N2CCCCC2)CC1	-8.7	1.6	2*	1.1	-6.6
CCOC(=O)c1oc2nc(C)c3c(c2c1N)CC(C)(C)OC3	2.8	1.1	1	1	-4.7
C[C@@H]1CC[C@@]2(O[C@H](CCO)C[C@H](O)[C@H]2O)O1	-3.5	1	1	1	-0.8
CCOc1cc(C)c(S(=O)(=O)NC2CC(C)(C)NC(C)(C)C2)cc1C	-9.0	1.1	1	1	-3.4
Cc1ccc(S(=O)(=O)NC(=O)NN2CCCCCC2)cc1	-4.6	1.7	2*	1	4.1
O=c1c(N2CCOCC2)coc2ccccc12	-8.4	1.8	2.8*	.	.
C=CCn1c(O)c(N=NC(=O)OC(C)(C)C)c2ccccc21	2.1	0.9	1	1	4.9
C(=N\Nc1ccccn1)/c1ccc(N2CCOCC2)cc1	2.0	0.9	0.8	1	2.4
CCOc1nc(N2CCCCC2)nc(-n2cc(-c3ccccc3)nn2)n1	-9.1	1	1	1	0.3
C/C(=N\NC(=O)c1ccccc1)c1ccc(-n2ccnc2)cc1	-6.0	0.9	1	1	-1.7
O=C(O)c1ccc(/C=N/Nc2cccc(C(F)(F)F)c2)cc1	-20.6	1.4	1.3	1	-3.1
Cc1nn(-c2cccc(C(F)(F)F)c2)c(Cl)c1/C=N/Nc1cccc(C(=O)O)c1	1.9	1.6	2.5*	1.1	-5.1
Cc1ccc(C(=O)c2c(C)oc3c2C(=O)C(=O)c2ccccc2-3)cc1	-2.8	0.3	0.3	1	3.6
O=C(NCCCN1CCOCC1)c1coc2ccccc2c1=O	-5.5	1.1	1.1	1.1	-9.2
CC(C)Cc1nc(SCC(=O)Nc2ccc(S(N)(=O)=O)cc2)n[nH]1	36.9	1	1	1	-0.1
O=C(O)c1ccccc1-c1ccccc1C(=O)NNc1ccccc1	-11.1	1.7	2.9*	1.1	-5.4
CC(C)C(=O)n1nc(-c2cccnc2)nc1NCc1cccs1	42.0	1	1	1	-2.3
CCC(=O)NC(=S)Nc1ccc(NC(=O)c2cccc([N+](=O)[O-])c2C)cc1	-17.6	0.9	1.1	1	-1.0
CCOc1ccccc1NC(=S)Nc1ccc(S(N)(=O)=O)cc1	32.3	0.9	0.8	1.1	-8.1
COc1ccc(Cl)cc1NC(=O)CN1CCC(n2nnc3cc(C)ccc32)CC1	i	1	1	2.7*	-173.4
Cc1ccccc1N/N=C/c1ccc(C#N)cc1	-1.9	1.6	2.4*	1	-3.6
CCCOc1ccc(C(=O)CCNc2cccc(Cl)c2)cc1	-11.0	1	1.1	1	-1.4
COc1cc(OC)c(-c2c3cc(O)c(=O)cc-3oc3cc(O)c(O)cc23)cc1OC	-324.9	0.3	0.3	0.8	21.7
